Tested on: MS2 coat protein
Test: apparent Kd, MS2 coat protein; higher = weaker binding; RNA-MaP array; FMN 200 µM where present
Outline: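 In 100 mM Tris-HCl pH 7.5, 80 mM KCl, 4 mM MgCl2, BSA, DTT, yeast tRNA and Tween-20, SNAP-549-labelled MS2 coat protein was titrated from 0.7 or 1.5 nM, doubling to 3 µM, over designs transcribed by stalled E. coli RNA polymerase on Illumina sequencing-chip clusters. This was done first without ligand, then with ligand held constant. After green signal was normalised to red-channel RNA signal and control-cluster median Fmax, the apparent Kd was taken as the median of filtered per-cluster binding-curve fits.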

[1] = designed as: OFF switch for flavin mononucleotide, no ligand
[2] = ligand present: flavin mononucleotide, designed as: OFF switch for flavin mononucleotide
[3] = designed as: ON switch for flavin mononucleotide, no ligand
[4] = ligand present: flavin mononucleotide, designed as: ON switch for flavin mononucleotide

| Sequence | apparent Kd [1] | apparent Kd [2] | apparent Kd [3] | apparent Kd [4] |
| --- | --- | --- | --- | --- |
| AGGAGGUGAGGAUAUGCUGCUCGUCACUUGCGUGAUGAGUAGCAGAAGGCACAUGAGGAUCACCCAUGUAAAGA | 117 nM | 105 nM | – | – |
| GGCUGUCUCGCAGGAUAUGCUGAUCAGAAACUAGCAGAAGGGUGAUCCAGUCGAGGUUUGACAUGAGGAUCACCCAUGUGGAGU | – | – | 29.4 nM | 55.8 nM |
| GUGGUCAGACAUGAGGAUCACCCAUGUGGAAUAAAUAAGGAAUAGGAUAUCGAAUAUAGGAUAUACGAGAAGGGUUGGUUGGUG | – | – | 121 nM | 131 nM |
| AUCAGCUCGUCAGGAUAUACGUCACUGCGUCAUCAGUGUGGUAAGAUCACAUGAGGAUCACCCAUGUAGAAGGGACGAGCUGAU | 15.5 nM | 234 nM | – | – |
| UUGAUUAUACAAGGAUAUCUAUUGUAAUUUCGUCUUACAUGAGGAUCACCCAUGUUAAUAUUUUUAGAGAAGGUGUAUUUUCAG | – | – | 39.9 nM | 25.9 nM |
| CGGGUCUGAGGAUAUCCAUCCUCAUACAUGAGGAUCACCCAUGUUCACCCUUGGGUUCCCGGAGAAGGCAGUUUUC | 153 nM | 177 nM | – | – |
| UUAUUAUAUGUAGGAUAUGCAUAUUAUUAUUAUGCAGAAGGACAUGAGGAUCACCCAUGUAUAUUAUUGUUAUAUAUUAUAUAU | 24.8 nM | 39.3 nM | – | – |
| GCGAGGACGGCAGGAUAUUGACAUGAGGAUCACCCAUGUAUUUGGGAGUGUUCACUGAAUUCUUACGAGAAGGGCCGUCCACGC | 312 nM | 261 nM | – | – |
| CGCUAUUACAUGAGGAUCACCCAUGUAUAUAUUGUAUUUUCGUAGGAUAUGCAGAAGAUUAAAGUGCAGAAGGACGUAAUAGCG | – | – | 29.1 nM | 7.48 nM |
| CAGCCCUGAGGAUAUCCAUCCUUGUACAUGAGGAUCACCCAUGUUUCCCUCUGGGCUUUCGGAGAAGGCAGGUAUC | 61 nM | 61.7 nM | – | – |
| UGUCAUAAAUAGAAGGGUAGUUGGGUUUUACAUGAGGAUCACCCAUGUAUUAUAGGAUAUGUGUAAAGUUAUUAUUAAAGUAAA | 39.2 nM | 34.5 nM | – | – |
| CCUCGGUUAGGAUAUGGAUGGUCACCCUGCGGUGUACCGCUCCAGAAGGGACAUGAGGAUCACCCAUGUUACGC | 106 nM | 338 nM | – | – |
| GCUAAUAUUUUGUUAAAUGUAUUUUGAGAAGGCAUACACAUGAGGAUCACCCAUGUAAUUUGUAAUGAGGAUAUCAUGAUGUGC | – | – | 115 nM | 31.5 nM |
| GGACGUCUCAUUAACAUGAGGAUCACCCAUGUCGAAAGACAUGAGGAUAUGGAUCCUAAUUGGAUCCAGAAGGCAUGGACGUCC | – | – | 98 nM | 582 nM |
| UCAUUUAUUACAGGAUAUAUUAGUAUACAGUUGUUUGGUUAUUACAUAUUAAUAGAAGGGUAGAACAUGAGGAUCACCCAUGUA | – | – | 234 nM | 119 nM |
| CCUUACACCGAGAAGGGCACGUAUUGAAGAGGGUGCCAGGAACAUCACAUGAGGAUCACCCAUGUGCAGGAUAUCGGCAGGAAC | 9.78 nM | 22.3 nM | – | – |
| CUUUUGUGAGGAUAUCAUUAGUAAAUAAAUAAAAUUACUACUGAGAAGGCACAUGAGGAUCACCCAUGUUCCUC | 33.9 nM | 159 nM | – | – |
| CGUGCUAUGUAGAAGGCAGAUCUGAUUCAGAUCUGAGGAUAUACAUGAGGAUCACCCAUGUUAUGCACCAGCACGAGAGUGCAC | – | 11.5 nM | – | – |
| UCGAACUUUCGUGUAAUUCGCACAUGAGGAUCACCCAUGUACGAGGAUAUGUACCUAAACGGCUAACAGAAGGCGUACUGGGCA | 170 nM | 106 nM | – | – |
| ACAUGUACAGGAUAUACAUGAGUGAUACACGUAUUUCCACUACAUGAGGAUCACCCAUGUAGAAGGGUACAUGA | 50.2 nM | 19.5 nM | – | – |
| AAAAAAAAAACUGAGGAUAUGAAAUAAUAGACAUGAGGAUCACCCAUGUUUUCGGUCGAAAAAAUGCAGAAGGCAGAAAAAAAAAA | – | – | 31.6 nM | 29.1 nM |
| AGGUACUAGGGAGGAUAUGGGAAGAUACAUGAGGAUCACCCAUGUUUAAGAAUGCCGAGAGGCAACUAGAAGGCCCUAGUACCU | – | – | 454 nM | 19.8 nM |
| UAAAUACAUGAGGAUCACCCAUGUCAAAAGACAUGAGGAUAUGUACAGACUUCGGUCUGUACAGAAGGCAUGAAAA | – | – | 680 nM | 55.4 nM |

Source: the EternaBench riboswitch data
